Measurements taken from ChEMBL document CHEMBL1909563, “Anti-inflammatory triterpenoid saponins from the stem bark of Kalopanax pictus” (J Nat Prod, 2011).
pIC50: −log10 of the molar value. The source made the active and inactive calls. No cut-off for these calls is given here.

Columns and labels:
Assay type in all cases: cell-based
[1] = Inhibition of TNF-alpha-induced NFkappaB activation in human HepG2 cells after 1 hr by luciferase reporter assay; details: HepG2, 1 h
Procedure, shortened: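 HepG2 cells seeded at 1.5 × 10^5 per well, grown 24 h, then transiently transfected with NF-kB-responsive firefly luciferase reporter (minimal CMV promoter, tandem NF-kB response elements). Pretreated 1 h with DMSO vehicle or compound, then 10 ng/mL TNFα for 1 h; cells lysed, luciferin added, luminescence read.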

[2] = tested on: HepG2; assay: Inhibition of NF-kappaB-induced iNOS mRNA expression in TNF-alpha-stimulated human HepG2 cells after 1 hr by RT-PCR analysis
Procedure, shortened: (§1)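 HepG2 cells stimulated with TNFα alone or with compound at 0.1, 1 and 10 μM; COX-2 and iNOS mRNA measured against β-actin housekeeping control. Mean ± SD (n = 6); significance versus TNFα-stimulated cells by Dunnett's multiple comparison test (p < 0.05, p < 0.01).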

[3] = tested on: HepG2; assay: Inhibition of NF-kappaB-induced COX2 mRNA expression in TNF-alpha-stimulated human HepG2 cells after 1 hr by RT-PCR analysis; procedure, shortened: as §1
[4] = tested on: HepG2; assay: Cytotoxicity against human HepG2 cells by MTT assay
[5] = tested on: HepG2; assay: Inhibition of NF-kappaB-induced iNOS mRNA expression in TNF-alpha-stimulated human HepG2 cells at 0.1 to 10 uM after 1 hr by RT-PCR analysis; procedure, shortened: as §1
[6] = tested on: HepG2; assay: Inhibition of NF-kappaB-induced COX2 mRNA expression in TNF-alpha-stimulated human HepG2 cells at 0.1 to 10 uM after 1 hr by RT-PCR analysis; procedure, shortened: as §1

pIC50 [1] | SMILES | inhibition [2] | inhibition [3] | Activity [4] | inhibition [5] | inhibition [6]
< 4.70 | CC1(C)CC[C@]2(C(=O)O)CC[C@]3(C)C(=CC[C@@H]4[C@@]5(C)CC[C@H](O)[C@@](C)(CO)[C@@H]5CC[C@]43C)[C@@H]2C1 [HEDERAGENIN] | – | – | – | inactive | inactive
6.10 | C[C@@H]1O[C@@H](O[C@H]2[C@H](O[C@H]3CC[C@@]4(C)[C@@H](CC[C@]5(C)[C@@H]4CC=C4[C@@H]6CC(C)(C)CC[C@]6(C(=O)O[C@@H]6O[C@H](CO[C@@H]7O[C@H](CO)[C@@H](O[C@@H]8O[C@@H](C)[C@H](O)[C@@H](O)[C@H]8O)[C@H](O)[C@H]7O)[C@@H](O)[C@H](O)[C@H]6O)CC[C@]45C)[C@]3(C)CO)OC[C@H](O)[C@@H]2O)[C@H](O)[C@H](O)[C@H]1O [KALOPANAXSAPONIN B] | Dose-dependent effect | Dose-dependent effect | Non-toxic | – | –
5.41 | C[C@@H]1O[C@@H](O[C@H]2[C@H](O[C@H]3CC[C@@]4(C)[C@@H](CC[C@]5(C)[C@@H]4CC=C4[C@@H]6CC(C)(C)CC[C@]6(C(=O)O[C@@H]6O[C@H](CO[C@@H]7O[C@H](CO)[C@@H](O[C@@H]8O[C@@H](C)[C@H](O)[C@@H](O)[C@H]8O)[C@H](O)[C@H]7O)[C@@H](O)[C@H](O)[C@H]6O)CC[C@]45C)[C@]3(C)CO)OC[C@H](O)[C@@H]2O[C@@H]2O[C@H](CO)[C@@H](O)[C@H](O)[C@H]2O)[C@H](O)[C@H](O)[C@H]1O [KALOPANAXSAPONIN C] | Dose-dependent effect | Dose-dependent effect | Non-toxic | – | –
< 4.70 | C[C@@]1(CO)CC[C@]2(C(=O)O)CC[C@]3(C)C(=CC[C@@H]4[C@@]5(C)CC[C@H](O)[C@@](C)(CO)[C@@H]5CC[C@]43C)[C@@H]2C1 [NIPPONOGENIN E] | – | – | – | – | –
6.22 | C[C@@H]1O[C@@H](O[C@H]2[C@H](O)[C@@H](O)[C@H](OC[C@H]3O[C@@H](OC(=O)[C@]45CCC(C)(C)C[C@H]4C4=CC[C@@H]6[C@@]7(C)CC[C@H](O[C@@H]8OC[C@H](O)[C@H](O)[C@H]8O[C@@H]8O[C@@H](C)[C@H](O)[C@@H](O[C@@H]9OC[C@@H](O)[C@H](O)[C@H]9O)[C@H]8O)[C@@](C)(CO)[C@@H]7CC[C@@]6(C)[C@]4(C)CC5)[C@H](O)[C@@H](O)[C@@H]3O)O[C@@H]2CO)[C@H](O)[C@H](O)[C@H]1O [SIEBOLDIANOSIDE A] | Dose-dependent effect | Dose-dependent effect | Non-toxic | – | –

Second part, the compound before the results:

SMILES | pIC50 [1] | inhibition [2] | inhibition [3] | Activity [4] | inhibition [5] | inhibition [6]
C[C@@]1(CO)CC[C@]2(C(=O)O)[C@H](O)C[C@]3(C)C(=CC[C@@H]4[C@@]5(C)CCC(=O)[C@@](C)(CO)[C@@H]5CC[C@]43C)[C@@H]2C1 | 5.19 | Dose-dependent effect | Dose-dependent effect | Non-toxic | – | –
COC(=O)CC[C@]1(C)[C@H]2CC=C3[C@@H]4C[C@](C)(CO)CC[C@]4(C(=O)O)CC[C@@]3(C)[C@]2(C)CC[C@H]1C(C)(O)CO (some centres not stated) | 5.03 | Dose-dependent effect | Dose-dependent effect | Non-toxic | – | –
CC1(C)CC[C@]2(C(=O)O[C@@H]3O[C@H](CO)[C@@H](O)[C@H](O)[C@H]3O)CC[C@]3(C)C(=CC[C@@H]4[C@@]5(C)CC[C@H](O)[C@@](C)(CO)[C@@H]5[C@H](O)C[C@]43C)[C@@H]2C1 | 4.79 | Dose-dependent effect | Dose-dependent effect | Non-toxic | – | –
CC(=O)O[C@@H]1[C@@H](OC(C)=O)[C@H](O[C@H]2CC[C@@]3(C)[C@@H](CC[C@]4(C)[C@@H]3CC=C3[C@@H]5CC(C)(C)CC[C@]5(C(=O)O[C@@H]5O[C@H](CO[C@@H]6O[C@H](CO)[C@@H](O[C@@H]7O[C@@H](C)[C@H](O)[C@@H](O)[C@H]7O)[C@H](O)[C@H]6O)[C@@H](O)[C@H](O)[C@H]5O)CC[C@]34C)[C@]2(C)CO)OC[C@@H]1O | 5.05 | Dose-dependent effect | Dose-dependent effect | Non-toxic | – | –
CC(=O)O[C@@H]1[C@@H](O)[C@H](O[C@H]2CC[C@@]3(C)[C@@H](CC[C@]4(C)[C@@H]3CC=C3[C@@H]5CC(C)(C)CC[C@]5(C(=O)O[C@@H]5O[C@H](CO[C@@H]6O[C@H](CO)[C@@H](O[C@@H]7O[C@@H](C)[C@H](O)[C@@H](O)[C@H]7O)[C@H](O)[C@H]6O)[C@@H](O)[C@H](O)[C@H]5O)CC[C@]34C)[C@]2(C)CO)OC[C@@H]1OC(C)=O | 5.03 | Dose-dependent effect | Dose-dependent effect | Non-toxic | – | –
CC1(C)CC[C@]2(C(=O)O)CC[C@]3(C)C(=CC[C@@H]4[C@@]5(C)CC[C@H](O)[C@@](C)(CO)[C@@H]5[C@H](O)C[C@]43C)[C@@H]2C1 | 5.85 | Dose-dependent effect | Dose-dependent effect | Non-toxic | – | –
CC1(C)CC[C@]2(C(=O)O[C@@H]3O[C@H](CO)[C@@H](O)[C@H](O)[C@H]3O)CC[C@]3(C)C(=CC[C@@H]4[C@@]5(C)CC[C@H](O)[C@@](C)(CO)[C@@H]5CC[C@]43C)[C@@H]2C1 | 5.04 | Dose-dependent effect | Dose-dependent effect | Non-toxic | – | –
C[C@@H]1O[C@@H](O[C@H]2[C@H](O[C@H]3CC[C@@]4(C)[C@@H](CC[C@]5(C)[C@@H]4CC=C4[C@@H]6CC(C)(C)CC[C@]6(C(=O)O)CC[C@]45C)[C@]3(C)CO)OC[C@H](O)[C@@H]2O)[C@H](O)[C@H](O)[C@H]1O [ALPHA-HEDERIN] | 5.26 | Dose-dependent effect | Dose-dependent effect | Non-toxic | – | –
C[C@@H]1O[C@@H](O[C@H]2[C@H](O)[C@@H](O)[C@H](OC[C@H]3O[C@@H](OC(=O)[C@]45CCC(C)(C)C[C@H]4C4=CC[C@@H]6[C@@]7(C)CC[C@H](O[C@@H]8OC[C@H](O)[C@H](O)[C@H]8O)[C@@](C)(CO)[C@@H]7CC[C@@]6(C)[C@]4(C)CC5)[C@H](O)[C@@H](O)[C@@H]3O)O[C@@H]2CO)[C@H](O)[C@H](O)[C@H]1O [CAULOSIDE D] | 5.04 | Dose-dependent effect | Dose-dependent effect | Non-toxic | – | –
CC1(C)CC[C@]2(C(=O)O[C@@H]3O[C@H](CO[C@@H]4O[C@H](CO)[C@@H](O)[C@H](O)[C@H]4O)[C@@H](O)[C@H](O)[C@H]3O)CC[C@]3(C)C(=CC[C@@H]4[C@@]5(C)CC[C@H](O)[C@@](C)(CO)[C@@H]5CC[C@]43C)[C@@H]2C1 [DIPSACUSSAPONIN A] | 5.21 | Dose-dependent effect | Dose-dependent effect | Non-toxic | – | –
O=C(O)c1cc(/N=N/c2ccc(S(=O)(=O)Nc3ccccn3)cc2)ccc1O [SULFASALAZINE] | 6.05 | – | – | – | – | –
